Among the data in ChEMBL document CHEMBL2375235, “Synthesis, radioiodination and in vivo screening of novel potent iodinated and fluorinated radiotracers as melanoma imaging and therapeutic probes” (Eur J Med Chem, 2013) are Drug uptake, Ratio and Activity values, retold here.

Molecules are shown by their SMILES.

The nature of data set [1]: Drug uptake in tumor of C57BL/6J mouse xenografted with mouse B16F0 cells at 3.7 MBq, iv after 14 days by gamma scintigraphic imaging analysis relative to control. The format is ADME, organism-based, Neoplasm. The following applies: in vivo, 336 h. The method, boiled down:
(§1)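 Male C57BL/6J mice (6-8 weeks) bearing subcutaneous B16F0 tumours (3×10^5 cells in PBS, right flank, isoflurane anaesthesia); on day 14 after implant, [125I]-labelled tracer given i.v. via tail vein, 3.7 MBq/mouse, in physiological serum (some tracers in 5% ethanol/physiological serum); 3-8 animals per compound. Under i.p. ketamine (100 mg/kg)–xylazine (10 mg/kg), 10 min planar scintigrams acquired in prone position, 15% window on 35 keV peak.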

Data set [2] can be described thus: Drug uptake in tumor of C57BL/6J mouse xenografted with mouse B16F0 cells at 3.7 MBq, iv after 24 hrs by gamma scintigraphic imaging analysis relative to control. The format is ADME, organism-based, Neoplasm. The note with it: in vivo. The method, boiled down: as §1
Data set [3] is described as follows: Drug uptake in tumor of C57BL/6J mouse xenografted with mouse B16F0 cells at 3.7 MBq, iv after 6 hrs by gamma scintigraphic imaging analysis relative to control. Type of data set: ADME, organism-based, Neoplasm. The note with it: in vivo. The method, boiled down:
as §1

The nature of data set [4]: Drug uptake in tumor of C57BL/6J mouse xenografted with mouse B16F0 cells at 3.7 MBq, iv after 1 hr by gamma scintigraphic imaging analysis relative to control. The format is ADME, organism-based, Neoplasm. The following applies: in vivo. In a few lines: as §1
Data set [5] is described as follows: Drug uptake in tumor of C57BL/6J mouse xenografted with mouse B16F0 cells at 3.7 MBq, iv after 3 hrs by gamma scintigraphic imaging analysis relative to control. The format is ADME, organism-based, Neoplasm. The following applies: in vivo. The method, boiled down:
as §1

Data set [6] in a line: Drug uptake in tumor of C57BL/6J mouse xenografted with mouse B16F0 cells at 3.7 MBq, iv after 10 days by gamma scintigraphic imaging analysis relative to control. The format is ADME, organism-based, Neoplasm. The note with it: in vivo, 240 h. The method, boiled down: as §1
The nature of data set [7]: Drug uptake in tumor of C57BL/6J mouse xenografted with mouse B16F0 cells at 3.7 MBq, iv after 72 hrs by gamma scintigraphic imaging analysis relative to control. The following applies: in vivo. The format is ADME, organism-based, Neoplasm. The method, boiled down: as §1
Data set [8] in a line: Drug uptake in tumor of C57BL/6J mouse xenografted with mouse B16F0 cells at 3.7 MBq, iv after 7 days by gamma scintigraphic imaging analysis relative to control. Type of data set: ADME, organism-based, Neoplasm. The note with it: in vivo, 168 h. The method, boiled down:
as §1

Data set [9] in a line: Drug uptake in tumor of C57BL/6J mouse xenografted with mouse B16F0 cells at 3.7 MBq, iv after 5 days by gamma scintigraphic imaging analysis relative to control. The format is ADME, organism-based, Neoplasm. The following applies: in vivo, 120 h. In a few lines: as §1
Data set [10] can be described thus: Ratio of drug uptake in tumor to muscle in C57BL/6J mouse xenografted with mouse B16F0 cells at 3.7 MBq, iv after 1 hr. The following applies: in vivo.
Another data set concerns Mus musculus. Nature of the data set: Toxicity against C57BL/6J mouse xenografted with mouse B16F0 cells assessed as mortality at 3.7 MBq, iv after 2 days. The following applies: in vivo, 48 h. The format is organism-based. In a few lines:
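Male C57BL/6J mice (6-8 weeks) were inoculated s.c. on the right flank with 3×10^5 B16F0 cells in 0.1 mL PBS under 2% isoflurane. On day 14 after implant they received the [125I]-labelled tracer i.v. via the tail vein at 3.7 MBq/mouse, in physiological serum (5% ethanol in physiological serum for non-salt forms), with 3–8 animals per compound. Survival was recorded 2 days post-injection.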

For `CCN(CCNC(=O)c1cnc2cc([125I])ccc2n1)CCOCCOCCOCCF.Cl`, the Drug uptake in [1] was found to be 0.6 % ID/g; in data set [2], 12.4 % ID/g; in data set [3], 12.1 % ID/g; in [4], 11.7 % ID/g; in data set [5], 12.1 % ID/g; in [6], 1.3 % ID/g. Also, the Drug uptake is 8.6 % ID/g in [7], 2.7 % ID/g in [8] and 5.8 % ID/g in data set [9]. For the same compound, in data set [10], the Ratio is given as 5.76.

Consider `CCN(CCNC(=O)c1cnc2cc([125I])ccc2n1)Cc1cn(CCF)nn1.Cl`, for which the Drug uptake came out at 1.8 % ID/g in [1]; 15.6 % ID/g in data set [2]; 15.9 % ID/g in data set [3]; 13 % ID/g in [4]; 14.5 % ID/g in data set [5]; 3.7 % ID/g in [6]. Moreover, the values for the Drug uptake in [7], in [8] and in [9] were 11 % ID/g, 5.3 % ID/g and 8.6 % ID/g, respectively. For the same compound, in data set [10], the Ratio is listed as 5.76.

On to `CCN(CC#CCF)CCNC(=O)c1cnc2cc([125I])ccc2n1.Cl`, for which the Drug uptake in [1] is 2.2 % ID/g; in [2] it was 23.5 % ID/g; in data set [3], 23.3 % ID/g; in data set [4], 12.3 % ID/g; in data set [5] it was 18.3 % ID/g; in data set [6], 4.2 % ID/g. Moreover, the Drug uptake in data set [7] turned out to be 14.9 % ID/g; in data set [8], 8 % ID/g; in [9], 11.6 % ID/g. The Ratio in data set [10] amounted to 5.76.

Take `CCN(CCF)CCNC(=O)c1cnc2cc([125I])ccc2n1.Cl`: the Drug uptake was determined as 0.6 % ID/g in data set [1]; 24.8 % ID/g in data set [2]; 25 % ID/g in [3]; 21.4 % ID/g in [4]; 22.5 % ID/g in data set [5]; 1.6 % ID/g in data set [6]. Also, the Drug uptake is 20 % ID/g in [7] and 8.4 % ID/g in data set [9]. In addition, in the data set on Mus musculus, the Activity result was “Toxic”.

With `CCN(C/C=C/CF)CCNC(=O)c1cnc2cc([125I])ccc2n1.Cl`, the Drug uptake in data set [1] is on record as 1.3 % ID/g; in data set [2], 15 % ID/g; in data set [3], 13.9 % ID/g; in [4], 10.8 % ID/g; in data set [5], 12.3 % ID/g; in [6] it was 1.9 % ID/g. In addition, the Drug uptake in [7] worked out at 10 % ID/g; in data set [8] it was 3.3 % ID/g; in [9], 5.6 % ID/g. Further, the Ratio in data set [10] came to 5.76.

Turning to `CCN(CCCF)CCNC(=O)c1cnc2cc([125I])ccc2n1`, the Drug uptake in [1] stood at 0.8 % ID/g; in data set [2], 11.4 % ID/g; in data set [3], 15.3 % ID/g; in data set [4] it was 10 % ID/g; in data set [5], 13.5 % ID/g; in data set [6], 1.4 % ID/g. The figures for the Drug uptake in [7], in [8] and in [9] were 8.5 % ID/g, 3 % ID/g and 5.4 % ID/g, respectively.

In the case of `CCN(CCNC(=O)c1cnc2cc([125I])ccc2n1)CCOCCOCCOCCOCCOCCOCCOCCF`, the Drug uptake in data set [1] was 0.3 % ID/g; in [2], 6.8 % ID/g; in data set [3], 7.2 % ID/g; in data set [4], 6.8 % ID/g; in [5], 7.8 % ID/g; in [6], 0.8 % ID/g. Further, the values for the Drug uptake in data set [7], in [8] and in data set [9] were 3.8 % ID/g, 1.5 % ID/g and 2.7 % ID/g, respectively.
